Laboratory results from ChEMBL document CHEMBL4406830, “Galloyl esters of trans-stilbenes are inhibitors of FASN with anticancer activity on non-small cell lung cancer cells” (Eur J Med Chem, 2019).
pIC50: −log10 of the molar value. Values after ≈ are worked out from the molar mass of the structure shown. Active and inactive are the calls of the source. No cut-off for these calls is given here.

Assays:
NCI-H1703 [1] = assay: Antiproliferative activity against human NCI-H1703 cells expressing FASN assessed as growth inhibition at 25 uM after 72 hrs by MTS assay relative to control; assay type: functional; conditions: NCI-H1703, 72 h
How it was run: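 H1703 cells were treated with a single 25 µM concentration for 72 h. Viability was measured by MTS at 490 nm, with 0.1% DMSO and media-only correction, relative to untreated control. Mean ± SD of n = 3 independent determinations, unpaired t test against control.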

NCI-H1299 = assay: Antiproliferative activity against human NCI-H1299 cells expressing FASN assessed as reduction in cell viability after 72 hrs by MTS assay; assay type: functional, cell-based; conditions: NCI-H1299, 72 h
How it was run: (§1)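 ATCC-sourced cells. H1299, H1650, H1703 and PC-9 were grown in RPMI 1640 with 10% FBS. A549 was grown in high-glucose DMEM with 10% FBS and 1 mM pyruvate. SAEC was grown in BEGM. Cells were seeded at 3 × 10^3 per well (H1650 3.5 × 10^3) and left to attach overnight. Serial dilutions from DMSO stocks were added, 0.1% DMSO final, for 72 h at 37 °C, 5% CO2. Medium was replaced, MTS added, and A490 read after 2 h. IC50 was taken from % viability versus log concentration, 3 experiments.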

NCI-H1703 [2] = assay: Antiproliferative activity against human NCI-H1703 cells expressing FASN assessed as reduction in cell viability after 72 hrs by MTS assay; assay type: functional, cell-based; conditions: NCI-H1703, 72 h; how it was run: as §1
NCI-H1650 = assay: Antiproliferative activity against human NCI-H1650 cells expressing FASN assessed as reduction in cell viability after 72 hrs by MTS assay; assay type: functional, cell-based; conditions: NCI-H1650, 72 h; how it was run: as §1
[3] = Kinetic solubility of the compound in universal buffer at pH 7.4 measured at 25 degC after 24 hrs by UV/Visible spectroscopic analysis; assay type: physicochemical; conditions: read-out: Kinetic_solubility
[4] = target: Fatty acid synthase (Homo sapiens) (UniProt P49327); assay: Inhibition of FASN in human PC9 cells harboring FASN expression and EGFR delE746-A750 mutant assessed as disruption of AKT/FASN positive feedback loop by measuring reduction in AKT expression at 100 uM after 48 hrs by Western immunoblot based densitometric assay relative to control; assay type: cell-based
How it was run: (§2)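 PC-9 or H1703 cells were seeded at 8 × 10^5 per 100 mm dish and treated for 48 h at 1 or 5 µM (or 5, 50 and 100 µM). RIPA lysates were BCA-quantified and run on 8% SDS-PAGE, then transferred to PVDF. Blots were probed for FASN, AKT, phospho-AKT S473 and GAPDH and detected by ECL. Bands were quantified by densitometry and normalised to vehicle control.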

PC-9 = assay: Induction of apoptosis in human PC9 cells harboring FASN expression and EGFR delE746-A750 mutant assessed as cell death at 5 to 100 uM after 72 hrs by Annexin-V FITC/PI staining-based flow cytometry; assay type: functional
[5] = target: Fatty acid synthase (Homo sapiens) (UniProt P49327); assay: Inhibition of FASN in human PC9 cells harboring FASN expression and EGFR delE746-A750 mutant assessed as disruption of AKT/FASN positive feedback loop by measuring reduction in AKT expression at 50 uM after 48 hrs by Western immunoblot based densitometric assay relative to control; assay type: cell-based; how it was run: as §2
[6] = target: Fatty acid synthase (Homo sapiens) (UniProt P49327); assay: Inhibition of FASN in human NCI-H1703 cells expressing FASN assessed as disruption of AKT/FASN positive feedback loop by measuring decrease in AKT expression at 100 uM after 48 hrs by Western immunoblot based densitometric assay relative to control; assay type: cell-based; how it was run: as §2
[7] = target: Fatty acid synthase (Homo sapiens) (UniProt P49327); assay: Inhibition of FASN in human NCI-H1703 cells expressing FASN assessed as disruption of AKT/FASN positive feedback loop by measuring decrease in FASN expression at 50 uM after 48 hrs by Western immunoblot based densitometric assay relative to control; assay type: cell-based; how it was run: as §2
[8] = target: Fatty acid synthase (Homo sapiens) (UniProt P49327); assay: Inhibition of FASN in human PC9 cells harboring FASN expression and EGFR delE746-A750 mutant assessed as disruption of AKT/FASN positive feedback loop by measuring decrease in FASN expression at 5 uM after 48 hrs by Western immunoblot based densitometric assay relative to control; assay type: cell-based; how it was run: as §2
[9] = target: Fatty acid synthase (Homo sapiens) (UniProt P49327); assay: Inhibition of FASN in human PC9 cells harboring FASN expression and EGFR delE746-A750 mutant assessed as disruption of AKT/FASN positive feedback loop by measuring decrease in FASN expression at 100 uM after 48 hrs by Western immunoblot based densitometric assay relative to control; assay type: cell-based; how it was run: as §2
[10] = target: Fatty acid synthase (Homo sapiens) (UniProt P49327); assay: Inhibition of FASN in human PC9 cells harboring FASN expression and EGFR delE746-A750 mutant assessed as disruption of AKT/FASN positive feedback loop by measuring reduction in AKT expression at 5 uM after 48 hrs by Western immunoblot based densitometric assay relative to control; assay type: cell-based; how it was run: as §2
[11] = target: Fatty acid synthase (Homo sapiens) (UniProt P49327); assay: Inhibition of FASN in human NCI-H1703 cells expressing FASN assessed as disruption of AKT/FASN positive feedback loop by measuring decrease in FASN expression at 5 uM after 48 hrs by Western immunoblot based densitometric assay relative to control; assay type: cell-based; how it was run: as §2
[12] = target: Fatty acid synthase (Homo sapiens) (UniProt P49327); assay: Inhibition of FASN in human NCI-H1703 cells expressing FASN assessed as disruption of AKT/FASN positive feedback loop by measuring decrease in phosphorylated AKT expression at 50 uM after 48 hrs by Western immunoblot based densitometric assay relative to control; assay type: cell-based; how it was run: as §2
[13] = target: Fatty acid synthase (Homo sapiens) (UniProt P49327); assay: Inhibition of FASN in human NCI-H1703 cells expressing FASN assessed as disruption of AKT/FASN positive feedback loop by measuring decrease in phosphorylated AKT expression at 100 uM after 48 hrs by Western immunoblot based densitometric assay relative to control; assay type: cell-based; how it was run: as §2
NCI-H1703 [14] = assay: Induction of apoptosis in human NCI-H1703 cells expressing FASN assessed as cell death at 5 to 100 uM after 72 hrs by Annexin-V FITC staining/PI-based flow cytometry; assay type: functional
[15] = target: Fatty acid synthase (Homo sapiens) (UniProt P49327); assay: Inhibition of FASN in human PC9 cells harboring FASN expression and EGFR delE746-A750 mutant assessed as disruption of AKT/FASN positive feedback loop by measuring decrease in FASN expression at 50 uM after 48 hrs by Western immunoblot based densitometric assay relative to control; assay type: cell-based; how it was run: as §2
[16] = target: Fatty acid synthase (Homo sapiens) (UniProt P49327); assay: Inhibition of full length human FASN transfected in HeLa cell lysates at 10 uM using acetyl Co-A/malonyl Co-A as substrate preincubated with enzyme for 2 hrs followed by substrate addition measured after 10 mins in presence of NADPH by microplate reader analysis; assay type: subcellular; conditions: Lysate
How it was run: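 Human FASN was made by in vitro translation from a FASN plasmid. Lysate was diluted 3:7 in 100 mM potassium phosphate, pH 6.5, 1 mM EDTA. It was preincubated with compound (10 µM final) for 2 h at 37 °C. Buffer containing acetyl-CoA (55 µM) and NADPH (330 µM) was added, then the reaction was started with malonyl-CoA (500 µM stock). A340 was read at 0 and 10 min; triplicates.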

[17] = target: Fatty acid synthase (Homo sapiens) (UniProt P49327); assay: Inhibition of FASN in human NCI-H1703 cells expressing FASN assessed as disruption of AKT/FASN positive feedback loop by measuring decrease in phosphorylated AKT expression at 5 uM after 48 hrs by Western immunoblot based densitometric assay relative to control; assay type: cell-based; how it was run: as §2
[18] = target: Fatty acid synthase (Homo sapiens) (UniProt P49327); assay: Inhibition of FASN in human NCI-H1703 cells expressing FASN assessed as disruption of AKT/FASN positive feedback loop by measuring decrease in AKT expression at 50 uM after 48 hrs by Western immunoblot based densitometric assay relative to control; assay type: cell-based; how it was run: as §2
[19] = target: Fatty acid synthase (Homo sapiens) (UniProt P49327); assay: Inhibition of FASN in human NCI-H1703 cells expressing FASN assessed as disruption of AKT/FASN positive feedback loop by measuring decrease in AKT expression at 5 uM after 48 hrs by Western immunoblot based densitometric assay relative to control; assay type: cell-based; how it was run: as §2
[20] = target: Fatty acid synthase (Homo sapiens) (UniProt P49327); assay: Inhibition of FASN in human PC9 cells harboring FASN expression and EGFR delE746-A750 mutant assessed as disruption of AKT/FASN positive feedback loop by measuring reduction in phosphorylated AKT expression at 5 uM after 48 hrs by Western immunoblot based densitometric assay relative to control; assay type: cell-based; how it was run: as §2
[21] = target: Fatty acid synthase (Homo sapiens) (UniProt P49327); assay: Inhibition of FASN in human PC9 cells harboring FASN expression and EGFR delE746-A750 mutant assessed as disruption of AKT/FASN positive feedback loop by measuring reduction in phosphorylated AKT expression at 50 uM after 48 hrs by Western immunoblot based densitometric assay relative to control; assay type: cell-based; how it was run: as §2
[22] = target: Fatty acid synthase (Homo sapiens) (UniProt P49327); assay: Inhibition of FASN in human NCI-H1703 cells expressing FASN assessed as disruption of AKT/FASN positive feedback loop by measuring decrease in FASN expression at 100 uM after 48 hrs by Western immunoblot based densitometric assay relative to control; assay type: cell-based; how it was run: as §2
[23] = target: Fatty acid synthase (Homo sapiens) (UniProt P49327); assay: Inhibition of FASN in human PC9 cells harboring FASN expression and EGFR delE746-A750 mutant assessed as disruption of AKT/FASN positive feedback loop by measuring reduction in phosphorylated AKT expression at 100 uM after 48 hrs by Western immunoblot based densitometric assay relative to control; assay type: cell-based; how it was run: as §2

Chain of Fatty acid synthase (Homo sapiens) (P49327 whole entry, looked up): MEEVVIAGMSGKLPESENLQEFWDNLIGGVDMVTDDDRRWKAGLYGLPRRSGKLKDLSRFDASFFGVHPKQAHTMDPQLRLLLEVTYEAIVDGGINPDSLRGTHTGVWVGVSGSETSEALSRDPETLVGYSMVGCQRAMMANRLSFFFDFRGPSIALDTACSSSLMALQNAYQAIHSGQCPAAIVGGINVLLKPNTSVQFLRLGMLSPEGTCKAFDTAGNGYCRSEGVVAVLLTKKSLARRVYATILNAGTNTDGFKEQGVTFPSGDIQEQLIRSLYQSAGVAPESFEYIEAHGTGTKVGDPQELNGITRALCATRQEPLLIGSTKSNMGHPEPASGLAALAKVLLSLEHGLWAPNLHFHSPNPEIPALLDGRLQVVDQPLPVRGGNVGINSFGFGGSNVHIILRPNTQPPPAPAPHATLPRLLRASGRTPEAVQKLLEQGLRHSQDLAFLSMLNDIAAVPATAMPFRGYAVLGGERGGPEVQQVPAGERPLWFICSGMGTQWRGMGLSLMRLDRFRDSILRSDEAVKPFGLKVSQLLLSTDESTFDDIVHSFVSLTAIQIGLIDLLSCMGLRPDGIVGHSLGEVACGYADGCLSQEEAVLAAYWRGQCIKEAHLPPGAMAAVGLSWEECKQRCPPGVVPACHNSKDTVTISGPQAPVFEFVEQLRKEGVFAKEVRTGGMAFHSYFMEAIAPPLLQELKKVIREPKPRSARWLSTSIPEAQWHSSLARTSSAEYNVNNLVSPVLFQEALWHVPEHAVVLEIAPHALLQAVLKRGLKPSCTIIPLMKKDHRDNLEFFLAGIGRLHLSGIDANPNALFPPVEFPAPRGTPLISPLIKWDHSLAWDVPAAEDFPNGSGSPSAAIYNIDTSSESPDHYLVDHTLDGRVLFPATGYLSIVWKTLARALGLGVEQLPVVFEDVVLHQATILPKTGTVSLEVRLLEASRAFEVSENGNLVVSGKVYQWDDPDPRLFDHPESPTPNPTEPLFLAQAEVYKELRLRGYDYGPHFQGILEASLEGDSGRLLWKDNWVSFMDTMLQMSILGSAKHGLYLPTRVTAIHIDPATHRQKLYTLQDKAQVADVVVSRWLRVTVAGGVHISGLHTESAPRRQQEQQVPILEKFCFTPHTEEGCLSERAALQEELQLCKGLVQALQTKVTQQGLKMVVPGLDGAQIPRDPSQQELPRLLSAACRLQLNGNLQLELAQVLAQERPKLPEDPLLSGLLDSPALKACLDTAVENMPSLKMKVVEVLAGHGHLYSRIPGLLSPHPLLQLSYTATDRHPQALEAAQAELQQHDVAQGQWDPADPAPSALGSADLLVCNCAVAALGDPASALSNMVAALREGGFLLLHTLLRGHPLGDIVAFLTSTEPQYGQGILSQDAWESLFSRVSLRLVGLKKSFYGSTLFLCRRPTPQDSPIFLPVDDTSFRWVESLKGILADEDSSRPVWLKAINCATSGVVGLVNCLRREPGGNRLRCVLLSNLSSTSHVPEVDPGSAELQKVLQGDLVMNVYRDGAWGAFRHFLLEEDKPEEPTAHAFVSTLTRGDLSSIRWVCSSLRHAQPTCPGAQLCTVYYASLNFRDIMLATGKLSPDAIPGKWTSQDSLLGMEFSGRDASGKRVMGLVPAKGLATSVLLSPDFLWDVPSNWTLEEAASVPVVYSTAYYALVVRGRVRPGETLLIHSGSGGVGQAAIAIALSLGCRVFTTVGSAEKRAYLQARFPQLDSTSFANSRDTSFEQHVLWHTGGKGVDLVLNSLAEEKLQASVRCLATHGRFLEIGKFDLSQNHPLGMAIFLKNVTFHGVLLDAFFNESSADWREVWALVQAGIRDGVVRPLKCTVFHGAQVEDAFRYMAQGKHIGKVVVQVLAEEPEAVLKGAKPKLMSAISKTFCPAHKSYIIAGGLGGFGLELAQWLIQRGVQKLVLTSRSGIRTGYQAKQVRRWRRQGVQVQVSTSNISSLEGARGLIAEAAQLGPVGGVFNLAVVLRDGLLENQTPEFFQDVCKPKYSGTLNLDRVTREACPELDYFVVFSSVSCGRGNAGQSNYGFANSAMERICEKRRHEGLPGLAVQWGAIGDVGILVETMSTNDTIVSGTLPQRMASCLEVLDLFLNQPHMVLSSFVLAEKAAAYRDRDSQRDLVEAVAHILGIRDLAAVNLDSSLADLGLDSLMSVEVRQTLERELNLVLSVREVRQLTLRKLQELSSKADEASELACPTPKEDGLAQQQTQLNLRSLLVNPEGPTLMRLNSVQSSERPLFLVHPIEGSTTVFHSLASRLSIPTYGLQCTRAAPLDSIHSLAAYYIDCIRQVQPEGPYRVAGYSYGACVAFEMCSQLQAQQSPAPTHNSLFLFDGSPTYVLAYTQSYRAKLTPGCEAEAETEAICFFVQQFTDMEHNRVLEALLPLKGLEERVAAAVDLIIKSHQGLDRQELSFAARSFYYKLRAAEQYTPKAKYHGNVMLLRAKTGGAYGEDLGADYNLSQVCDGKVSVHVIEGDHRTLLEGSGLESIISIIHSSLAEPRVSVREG

O=C(Oc1cccc(/C=C/c2ccccc2)c1)c1cc(O)c(O)c(O)c1
inhibition at 25 µM (NCI-H1703 [1]): < 50%

O=C(Oc1ccc(/C=C/c2cccc(OC(=O)c3ccc(O)cc3)c2)cc1)c1ccc(O)cc1
inhibition at 25 µM (NCI-H1703 [1]): > 50% | pIC50 (NCI-H1299): 4.43 | pIC50 (NCI-H1703 [2]): 4.76 | pIC50 (NCI-H1650): 4.40

O=C(Oc1ccccc1Cc1ccccc1OC(=O)c1cc(O)c(O)c(O)c1)c1cc(O)c(O)c(O)c1
inhibition at 25 µM (NCI-H1703 [1]): > 50% | pIC50 (NCI-H1299): 4.59 | pIC50 (NCI-H1703 [2]): 4.41 | pIC50 (NCI-H1650): 3.91

O=C(Oc1ccc(/C=C/c2cccc(OC(=O)c3ccc(O)c(O)c3)c2)cc1)c1ccc(O)c(O)c1
inhibition at 25 µM (NCI-H1703 [1]): > 50% | pIC50 (NCI-H1299): 4.96 | pIC50 (NCI-H1703 [2]): 5.05 | pIC50 (NCI-H1650): 4.85

O=C(Oc1ccc(/C=C/c2ccccc2)cc1)c1cc(O)c(O)c(O)c1
inhibition at 25 µM (NCI-H1703 [1]): > 50% | pIC50 (NCI-H1299): 5.07 | pIC50 (NCI-H1703 [2]): 4.95 | pIC50 (NCI-H1650): 4.80

O=C(Oc1ccc(-c2ccc(OC(=O)c3cc(O)c(O)c(O)c3)cc2)cc1)c1cc(O)c(O)c(O)c1
pIC50 (NCI-H1299): 5.38 | pIC50 (NCI-H1703 [2]): 5.24 | pIC50 (NCI-H1650): 5.13 | solubility kinetic at 24 h [3]: 0.4 µM (≈ 0.196 µg/mL)

O=C(Oc1cccc2c1CCCC2OC(=O)c1cc(O)c(O)c(O)c1)c1cc(O)c(O)c(O)c1 (centres undefined)
inhibition at 25 µM (NCI-H1703 [1]): > 50% | pIC50 (NCI-H1299): 4.99 | pIC50 (NCI-H1703 [2]): 5.19 | pIC50 (NCI-H1650): 4.44

COc1cc(C(=O)Oc2ccc(/C=C/c3ccccc3)cc2)cc(OC)c1OC
inhibition at 25 µM (NCI-H1703 [1]): < 50%

COc1cc(C(=O)Oc2ccc(/C=C/c3cccc(OC(=O)c4cc(OC)c(OC)c(OC)c4)c3)cc2)cc(OC)c1OC
Ratio [4]: 0.98 | Activity (PC-9): inactive | Ratio [5]: 1.01 | inhibition at 25 µM (NCI-H1703 [1]): < 50% | Ratio [6]: 1 | Ratio [7]: 1.12 | Ratio [8]: 0.99 | Ratio [9]: 1.04 | Ratio [10]: 0.99 | Ratio [11]: 1.05 | Ratio [12]: 0.82 | Ratio [13]: 0.73 | Activity (NCI-H1703 [14]): inactive | Ratio [15]: 1.01 | inhibition [16]: inactive | Ratio [17]: 0.97 | Ratio [18]: 0.99 | Ratio [19]: 1.09 | Ratio [20]: 1.02 | Ratio [21]: 0.95 | Ratio [22]: 1.05 | Ratio [23]: 0.88

COc1cc(C(=O)Oc2ccc(Cc3ccc(OC(=O)c4cc(OC)c(OC)c(OC)c4)cc3)cc2)cc(OC)c1OC
inhibition at 25 µM (NCI-H1703 [1]): < 50%

O=C(Oc1ccc(Cc2ccc(OC(=O)c3cc(O)c(O)c(O)c3)cc2)cc1)c1cc(O)c(O)c(O)c1
inhibition at 25 µM (NCI-H1703 [1]): > 50% | pIC50 (NCI-H1299): 5.07 | pIC50 (NCI-H1703 [2]): 5.21 | pIC50 (NCI-H1650): 4.30

O=C(Oc1ccc(-c2cccc3ccccc23)cc1)c1cc(O)c(O)c(O)c1
inhibition at 25 µM (NCI-H1703 [1]): < 50%
